Key:
Salmonidae = assay: Binding affinity to salmon testes DNA assessed as transition temperature
Outline: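 Salmon testes DNA (15 μM base pair) melted with ligand at 15 μM in 10 mM EPPS pH 7.5, KCl added to 50 mM total K+. Absorbance followed at 260 nm in a 1 cm quartz cuvette; heating in 0.5 °C increments, 1.5 min equilibration per setting, readings averaged over 5 s.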

[1] = Cytotoxicity against human RPMI8402 cells; assay type: functional, cell-based; conditions: RPMI 8402
Homo sapiens = species on record: Homo sapiens; assay: Binding affinity to human d(T2AG3)4 DNA assessed as transition temperature
Outline: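 UV melting of d[T2G3(T2AG3)3A] (5 μM strand) with macrocycle at 20 μM in 10 mM potassium phosphate pH 7.5, KCl added to 150 mM total K+. Absorbance read at 295 nm, 1 cm quartz cuvette; temperature raised in 0.5 °C steps with 1.5 min equilibration, absorbance averaged over 5 s at each step.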

| T (Salmonidae) [°C] | T (Homo sapiens) [°C] | Structure (SMILES) | IC50 [1] [nM] |
| --- | --- | --- | --- |
| 76.5 | 77 | CC(C)[C@@H]1NC(=O)c2coc(n2)-c2coc(n2)-c2coc(n2)[C@H](C(C)C)NC(=O)c2coc(n2)-c2coc(n2)-c2coc1n2 [HEXAOXAZOLE DIVALINE] | 400 |
| 76.5 | 79 | CC(=O)NCCCC[C@@H]1NC(=O)c2coc(n2)-c2coc(n2)-c2coc(n2)[C@H](C(C)C)NC(=O)c2coc(n2)-c2coc(n2)-c2coc1n2 | – |
| 76.5 | 90 | CC(C)[C@@H]1NC(=O)c2coc(n2)-c2coc(n2)-c2coc(n2)[C@H](CCCCN)NC(=O)c2coc(n2)-c2coc(n2)-c2coc1n2 | – |
| 79 | 102 | NCCCC[C@@H]1NC(=O)c2coc(n2)-c2coc(n2)-c2coc(n2)[C@H](CCCCN)NC(=O)c2coc(n2)-c2coc(n2)-c2coc1n2 | – |

| Structure (SMILES) | T (Salmonidae) [°C] | T (Homo sapiens) [°C] | IC50 [1] [nM] |
| --- | --- | --- | --- |
| CC(C)[C@@H]1NC(=O)c2coc(n2)-c2coc(n2)-c2coc(n2)[C@H](CCCCN(C)C)NC(=O)c2coc(n2)-c2coc(n2)-c2coc1n2 | 76 | 81 | – |
